Usually Cmax stands for the peak of the concentration-time curve. As usually defined, the CC50 is the concentration at which the toxic effect on the cells reaches its halfway point. In general, half-life refers to the time in which the quantity being followed falls by half. Lower therefore signals fast loss. For orientation: AUC(0-inf) means the area under the concentration-time curve extrapolated to infinity. High values mean more exposure, low ones less exposure.

Where only a bound is given, the exact number is not on record here.

This note sets out measurements from ChEMBL document CHEMBL3826882, “Discovery of 1-((2R,4aR,6R,7R,7aR)-2-Isopropoxy-2-oxidodihydro-4H,6H-spiro[furo[3,2-d][1,3,2]dioxaphosphinine-7,2'-oxetan]-6-yl)pyrimidine-2,4(1H,3H)-dione (JNJ-54257099), a 3'-5'-Cyclic Phosphate Ester Prodrug of 2'-Deoxy-2'-Spirooxetane Uridine Triphosphate Useful for HCV Inhibition” (J Med Chem, 2016).

Data set [1] has as its system Hepatocyte. In words: Drug metabolism in human hepatocytes assessed as ((4R,5R,7R,8R)-5-(2,4-dioxo-3,4-dihydropyrimidin-1(2H)-yl)-8-hydroxy-1,6-dioxaspiro[3.4]octan-7-yl)methyl dihydrogen phosphate formation in presence of PDE4 inhibitor rolipram by LC-MS/MS analysis. Type of data set: ADME, cell-based.
For data set [2], the system named is Hepatocyte. The data set is described as follows: Drug level in human hepatocytes in presence of CYP3A4 inhibitor ritonavir by LC-MS/MS analysis. Type of data set: ADME, cell-based.
Data set [3] is described as follows: Prodrug conversion in dog cryopreserved hepatocytes assessed as 2'-deoxy-2'-spirooxetane uridine triphosphate level per million cells at 10 uM after 24 hrs by LC-MS/MS analysis. It counts as ADME, cell-based, Canis lupus familiaris, Hepatocyte. Summed up:
(§1)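 Plated cryopreserved hepatocytes (study B) incubated with 10 µM unlabeled prodrug for 2, 8 or 24 h. Triphosphate measured in cell lysates and expressed as pmol/million hepatocytes. Quantification limit 2 ng/10^6 cells.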

In data set [4] the test system is Liver. In words: Half life in mouse liver assessed as 2'-deoxy-2'-spirooxetane uridine triphosphate at 50 mg/kg, po. It counts as ADME, organism-based. Conditions: in vivo; call rule not given here. Summed up:
(§2)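 Single oral dose of 50 mg/kg in 20% HP-β-cyclodextrin. Prodrug and triphosphate measured in plasma and liver over time (tlast 6–30 h). Half-life, Cmax, tmax and AUC0-last derived; liver/plasma ratio taken from AUC0-last. Prodrug data pooled from two independent studies.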

Data set [5] relates to Hepatitis C virus. In words: Antiviral activity against HCV genotype 3a infected in homozygous cDNA-uPA chimeric SCID mouse bearing humanized hepatocytes assessed as change in HCV RNA level in serum at 100 mg/kg, po bid administered through gavage for 7 days by RT-PCR method. Type of data set: functional, Hepacivirus hominis, Hepatocyte. Summed up:
(§3)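 Male chimeric SCID cDNA-uPA+/+ mice with human hepatocyte liver (≥70% replacement by blood human albumin) and serum HCV RNA >1.0×10^6 copies/mL the week before dosing. Oral gavage for 7 days in 20% HP-β-CD, 50-200 mg/kg QD or BID. Serum sampled pre-dose on days 1, 2, 3, 5 and 7. Real-time PCR; mean change in log10 copies/mL, day 7 vs day 1 pre-dose.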

Data set [6] in a line: Cmax in rat liver at 50 mg/kg, po. Type of data set: ADME, organism-based. On the set-up: dose 50 mg/kg, route oral.
Data set [7] has as its system Hepatitis C virus. The data set is described as follows: Antiviral activity against HCV genotype 3a infected in homozygous cDNA-uPA chimeric SCID mouse bearing humanized hepatocytes assessed as change in HCV RNA level in serum at 200 mg/kg, po bid administered through gavage for 7 days by RT-PCR method. Type of data set: functional, Hepacivirus hominis, Hepatocyte. The essentials:
as §3

Data set [8] can be described thus: Cytotoxicity against human HuH7-CMV-Luc cells assessed as reduction in cell proliferation after 3 days by 5-bromo-2'-deoxyuridine incorporation assay. Type of data set: cell-based, Huh-7. Summed up:
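Huh7 cells at 1,500 cells/well, five serial compound dilutions in triplicate, 3 days of incubation. Proliferation was quantified as BrdU incorporation into DNA by ELISA.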

Data set [9] deals with Liver. The data set is described as follows: Tlast in dog liver assessed as 2'-deoxy-2'-spirooxetane uridine triphosphate at 50 mg/kg, po. Type of data set: ADME, organism-based, Canis lupus familiaris. Conditions: in vivo. Summed up:
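Single oral dose of 50 mg/kg formulated in 20% HP-β-cyclodextrin. Prodrug and its triphosphate were measured in plasma and liver (ng/mL or ng/g) over time, and Cmax, tmax, AUC, tlast and t1/2 were derived. For some analytes, data from two independent studies are reported.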

Data set [10] is described as follows: Cmax in dog liver at 50 mg/kg, po. It counts as ADME, organism-based, Canis lupus familiaris. On the set-up: dose 50 mg/kg, route oral.
For data set [11], the system named is Liver. The data set is described as follows: AUC (0 to last) in dog liver assessed as 2'-deoxy-2'-spirooxetane uridine triphosphate at 50 mg/kg, po. It counts as ADME, organism-based, Canis lupus familiaris. Particulars: in vivo. The essentials:
(§4)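 Oral dose 50 mg/kg, formulated in 20% HP-β-cyclodextrin. Prodrug and triphosphate were measured in plasma and liver (ng/mL or ng/g). Parameters derived were Cmax, tmax, AUC0-last, AUC0-inf and t1/2. Some prodrug data come from two independent studies.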

In data set [12] the test system is Hepatitis C virus. The data set is described as follows: Antiviral activity against HCV genotype 1a infected in homozygous cDNA-uPA chimeric SCID mouse bearing humanized hepatocytes assessed as change in HCV RNA level in serum at 100 mg/kg, po qd administered through gavage for 7 days by RT-PCR method. Type of data set: functional, Hepacivirus hominis, subtype 1a, Hepatocyte. Summed up:
as §3

Data set [13] relates to Hepatocyte. In words: Prodrug conversion in human hepatocytes assessed as 2'-deoxy-2'-spirooxetane uridine triphosphate formation in presence of pan-PDE inhibitor ibudilast by LC-MS/MS analysis. It counts as ADME, cell-based.
The nature of data set [14]: Cmax in mouse liver at 50 mg/kg, po. On the set-up: dose 50 mg/kg, route oral. It counts as ADME, organism-based.
A short description of data set [15]: Stability in human HuH7 cells assessed as parent compound level at 100 uM incubated for 96 hrs by LC-MS analysis. Type of data set: ADME, cell-based. Particulars: huh-7, 96 h. The essentials: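 Huh-7 replicon-containing cells incubated 96h with prodrug at 100µM; cell lysates analysed by LC-MS for triphosphate and remaining unmetabolised prodrug.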
The test system of data set [16] is Hepatocyte. In words: Drug metabolism in human hepatocytes assessed as ((4R,5R,7R,8R)-5-(2,4-dioxo-3,4-dihydropyrimidin-1(2H)-yl)-8-hydroxy-1,6-dioxaspiro[3.4]octan-7-yl)methyl dihydrogen phosphate formation in presence of pan-PDE inhibitor ibudilast by LC-MS/MS analysis. Type of data set: ADME, cell-based.
Data set [17] relates to Hepatitis C virus. In words: Antiviral activity against HCV genotype 1a infected in homozygous cDNA-uPA chimeric SCID mouse bearing humanized hepatocytes assessed as change in HCV RNA level in serum at 100 mg/kg, po bid administered through gavage for 7 days by RT-PCR method. Type of data set: functional, Hepacivirus hominis, subtype 1a, Hepatocyte. Summed up:
as §3

In data set [18] the test system is Liver. The data set is described as follows: AUC (0 to last) in rat liver assessed as 2'-deoxy-2'-spirooxetane uridine triphosphate at 50 mg/kg, po. It counts as ADME, organism-based. Particulars: in vivo. The essentials: as §4
Data set [19] deals with Hepatocyte. In words: Prodrug conversion in human cryopreserved hepatocytes assessed as 2'-deoxy-2'-spirooxetane uridine triphosphate level per million cells at 10 uM after 8 hrs by LC-MS/MS analysis. Type of data set: ADME, cell-based. Summed up:
as §1

Data set [20] can be described thus: Half life in rat plasma at 50 mg/kg, po. Type of data set: ADME, organism-based. The essentials: as §2
In another data set the test system is Mus musculus. The data set is described as follows: Half life in homozygous cDNA-uPA chimeric SCID mouse bearing humanized hepatocytes infected with HCV assessed as 2'-deoxy-2'-spirooxetane uridine triphosphate at 50 to 200 mg/kg, po bid administered through gavage for 7 days. It counts as ADME, organism-based, Hepatocyte. Conditions: 168 h.
Data set [21] relates to Liver. In words: Cmax in rat liver assessed as 2'-deoxy-2'-spirooxetane uridine triphosphate at 50 mg/kg, po. It counts as ADME, organism-based. On the set-up: dose 50 mg/kg, route oral. Particulars: in vivo.
For data set [22], the system named is Liver. In words: AUC (0 to last) in mouse liver at 50 mg/kg, po. Particulars: in vivo. Type of data set: ADME, organism-based. Summed up: as §4
A short description of data set [23]: AUC (0 to infinity) in dog plasma at 50 mg/kg, po. On the set-up: dose 50 mg/kg, time infinity, route oral. It counts as ADME, organism-based, Canis lupus familiaris. The essentials: as §4
Data set [24] in a line: Cmax in dog plasma at 50 mg/kg, po. Type of data set: ADME, organism-based, Canis lupus familiaris. On the set-up: dose 50 mg/kg, route oral.
The test system of data set [25] is Liver. In words: Cmax in dog liver assessed as 2'-deoxy-2'-spirooxetane uridine triphosphate at 50 mg/kg, po. It counts as ADME, organism-based, Canis lupus familiaris. On the set-up: dose 50 mg/kg, route oral. Particulars: in vivo.
For data set [26], the system named is Hepatocyte. The data set is described as follows: Prodrug conversion in rat primary hepatocytes assessed as 2'-deoxy-2'-spirooxetane uridine triphosphate level per million cells at 2 uM after 4 hrs using radiolabelled compound by LC-MS/MS analysis. Type of data set: ADME, cell-based. The essentials: (§5)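 Study A: fresh primary hepatocyte cultures from mouse, rat, dog and human incubated with tritiated prodrug at 2 or 62.5 µM for 4 or 24 h. Triphosphate in cell lysates reported as pmol/million hepatocytes. Duplicate or single measurements.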

Data set [27] deals with Hepatocyte. The data set is described as follows: Prodrug conversion in human primary hepatocytes assessed as 2'-deoxy-2'-spirooxetane uridine triphosphate level per million cells at 62.5 uM after 4 hrs using radiolabelled compound by LC-MS/MS analysis. Type of data set: ADME, cell-based. The essentials:
as §5

Data set [28] is described as follows: Prodrug conversion in dog primary hepatocytes assessed as 2'-deoxy-2'-spirooxetane uridine triphosphate level per million cells at 2 uM after 24 hrs using radiolabelled compound by LC-MS/MS analysis. It counts as ADME, cell-based, Canis lupus familiaris, Hepatocyte. Summed up:
as §5

A short description of data set [29]: Prodrug conversion in dog primary hepatocytes assessed as 2'-deoxy-2'-spirooxetane uridine triphosphate level per million cells at 62.5 uM after 24 hrs using radiolabelled compound by LC-MS/MS analysis. Type of data set: ADME, cell-based, Canis lupus familiaris, Hepatocyte. Summed up: as §5

Consider `CC(C)O[P@@]1(=O)OC[C@H]2O[C@@H](n3ccc(=O)[nH]c3=O)[C@@]3(CCO3)[C@@H]2O1`, for which the Drug metabolism entry was “metabolite_detected” in the data set with Hepatocyte [1]; below 2 ng in data set [3]; “metabolite_notdetected” in the data set with Hepatocyte [13]; “metabolite_detected” with Hepatocyte [16]; 0.172 pmol with Hepatocyte [19]. The Drug uptake result with Hepatocyte [2] is given as “Active”. Also, the t1/2 in the data set with Liver [4] and in the data set on Mus musculus was 3.9 h throughout. In addition, the Activity in the data set with Hepatitis C virus [5] is -1.08; with Hepatitis C virus [7], -1.58; in the data set on Hepatitis C virus [12] it was -0.83; in the data set with Hepatitis C virus [17], -1.17. For the same molecule, the Cmax stood at 944 ng/g in data set [6]; 5030 ng/g in data set [10]; 701 ng/g in data set [14]; 73500 ng/g in the data set on Liver [21]; 4650 ng/mL in [24]; 46600 ng/g in the data set on Liver [25]. For the same molecule, the half-maximal cytotoxic concentration (CC50) at 72 h in data set [8] is above 100 µM. The Tlast in the data set with Liver [9] stood at 24 h. Moreover, the AUClast came to 223803 ng·h/g in the data set on Liver [11], 719469 ng·h/g in the data set with Liver [18] and 1456 ng·h/g in the data set with Liver [22]. In addition, the Stability entry in data set [15] is recorded as “Stable”. The molecule further had a half-life in data set [20] of 4.8 h. Also, the AUC(0-inf) in data set [23] turned out to be 29100 ng·h/mL.

As to `[3H]C1O[P@](=O)(OC(C)C)O[C@@H]2[C@@H]1O[C@@H](n1ccc(=O)[nH]c1=O)[C@@]21CCO1` (stereo not given in full), the Drug metabolism in the data set on Hepatocyte [26] is on record as 0.085 pmol; in the data set on Hepatocyte [27], 0.24 pmol; in data set [28], 0.007 pmol; in data set [29], 0.11 pmol.
